Experimental data published in PubChem BioAssay AID602226 (The Scripps Research Institute Molecular Screening Center, 2012).
The source made the active and inactive calls.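 The calls were made as follows: active = average inhibition of labeled dioxin binding to the receptor of at least 10% at 10 µM; inactive = the rest.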

Test system: Aryl hydrocarbon receptor (Cavia porcellus)
Assay: competitors of radiolabeled TCDD at AHR – cell lysate, guinea pig liver cytosol, radiometric, counter-screen for AHR activator project, late-stage follow-up (AID 602226)
Conditions: [3H]TCDD HAP binding; for inhibition: at 10 µM, stronger effect = higher value
Outline: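 Material: guinea pig hepatic cytosol, AHR source / Medium: HEDG buffer at pH 7.5 / Probe or stimulus: [3H]TCDD radioligand at 2 nM final / Times: 1 h compound–radioligand competition at room temperature / Signal: scintillation counting of hydroxyapatite-bound radioligand / Evaluation: % reduction of specific radioligand binding / Control set: radioligand alone and 200 nM TCDF / Repeats: three replicates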

[1] = measured here: IC50 range upper bound
[2] = measured here: IC50 range lower bound

Row | SMILES | inhibition | IC50 [1] [µM] | IC50 [2] [µM]
1 | Cc1ccc(-c2cc(-c3cccs3)[nH]n2)c(O)c1 | 99% | 0.1 | –
2 | CCOC(=O)Cc1cc(-c2ccc(O)cc2)nc2ccc3ccccc3c12 | 39% | – | 1
3 | COc1ccc(NC(=O)c2cccc3c(Br)cccc23)cc1 | 65% | 1 | 0.1
4 | Cc1csc(SCC(=O)Nc2ccc(Cl)cn2)n1 | 9.5% (inactive) | – | –
5 | COc1ccccc1NC(=O)c1ccc(C(=O)Nc2ccccc2OC)nc1 | 32% | – | –
6 | Cc1nc(N)nc(Nc2ccc(Cl)cc2)c1Br | 79% | 1 | 0.1
